In the array DNA melting data of Ke et al. (doi:10.1101/2024.01.08.574731):

Key:
[1] = folding enthalpy; higher = less favourable; fluorescence melt of hairpins on a sequencing array, two-state fit; conditions: sodium 0.088 M
How it was run: (§1)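 Bootstrapped two-state fits yielded melting temperature and folding enthalpy for library hairpins. Cy3 fluorescence, with annealed Cy3 and quencher oligos, was imaged on a sequenced MiSeq flow cell in 50 mM Na-HEPES pH 8.0, 25 mM NaCl in 2.5 °C steps up to 60 °C, and normalised to pre-quench Cy3 and to control constructs. Four replicates were combined by inverse variance, and fitted temperatures were raised by 9.35 °C to match UV melts.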

[2] = melting temperature; fluorescence melt of hairpins on a sequencing array, two-state fit, raised by 9.35 °C to match UV melts; conditions: sodium 0.088 M
How it was run: as §1

Q: What does the source list for GCGTTGCGAAAGCATAGC ((..(((....)))..))?
A: folding enthalpy [1]: -26.5 kcal/mol; Tm [2]: 58.4 °C

Q: Which results are given for GCGGACCTCCGC ((((....))))?
A: folding enthalpy [1]: -27.4 kcal/mol; Tm [2]: 55.9 °C

Q: With GCGATGGGAAACCACCGC (((.(((....))).))) as the sequence, how does the folding enthalpy [1] read?
A: Its folding enthalpy is -48.5 kcal/mol.

Q: And the Tm [2]?
A: The Tm was 51.1 °C.

Q: For GCACGAGGAAACTCACGC ((..(((....)))..)), which folding enthalpy [1] is on record?
A: The folding enthalpy was -22.7 kcal/mol.

Q: And the Tm [2]?
A: Its Tm is 31.7 °C.

Q: With GATCTGTTTTCAGATC ((((((....)))))) as the sequence, how does the folding enthalpy [1] read?
A: The folding enthalpy was -49.9 kcal/mol.

Q: And the Tm [2]?
A: The Tm was 51.4 °C.

Q: For GAAAAGGGAAACCTTTCC (.(((((....))))).), which folding enthalpy [1] is on record?
A: The folding enthalpy was -13.9 kcal/mol.

Q: And the Tm [2]?
A: The Tm was 27.7 °C.

Q: For GATCGGGCCACCGATC ((((((....)))))), which folding enthalpy [1] is on record?
A: The folding enthalpy was -39.5 kcal/mol.

Q: What about the Tm [2] of the same sequence?
A: The Tm was 67.5 °C.

Q: What does the source list for GGTTCCGAAAGGACTACC ((((((....)))..)))?
A: folding enthalpy [1]: -15.3 kcal/mol; Tm [2]: 36.1 °C

Q: Which folding enthalpy [1] does the source give for GATCCTTGTAAGGATC ((((((....)))))) here?
A: Its folding enthalpy is -42.3 kcal/mol.

Q: And the Tm [2]?
A: Its Tm is 55.6 °C.

Q: What does the source list for GCTCTGCGAAAGCAAGGC ((..(((....)))..))?
A: folding enthalpy [1]: -17.7 kcal/mol; Tm [2]: 46.9 °C

Q: For GCGGACAACCGC ((((....)))), which folding enthalpy [1] is on record?
A: The folding enthalpy was -19.5 kcal/mol.

Q: And the Tm [2]?
A: Its Tm is 53.1 °C.

Q: What does the source list for GATCATTGTGATGATC ((((((....))))))?
A: folding enthalpy [1]: -43.4 kcal/mol; Tm [2]: 51 °C

Q: Which folding enthalpy [1] does the source give for GCGGTTGCGAAAGCACGC (((..(((....)))))) here?
A: Its folding enthalpy is -19.9 kcal/mol.

Q: What about the Tm [2] of the same sequence?
A: The Tm was 56.6 °C.

Q: What does the source list for GATGCTGGAAACAGTATC (((.(((....))).)))?
A: folding enthalpy [1]: -33.8 kcal/mol; Tm [2]: 47 °C

Q: For GGGGAACGAAAGTTGCCC (((.(((....))).))), which folding enthalpy [1] is on record?
A: The folding enthalpy was -39.1 kcal/mol.

Q: What about the Tm [2] of the same sequence?
A: The Tm was 64 °C.

Q: For GGGGGCGAAAGCCGACCC ((((((....)))..))), which folding enthalpy [1] is on record?
A: The folding enthalpy was -15.1 kcal/mol.

Q: And the Tm [2]?
A: Its Tm is 54 °C.

Q: With CGCGCCGGAAACGGGCG (((.(((....)))))) as the sequence, how does the folding enthalpy [1] read?
A: Its folding enthalpy is -26.4 kcal/mol.

Q: What about the Tm [2] of the same sequence?
A: Its Tm is 60.4 °C.

Q: Which results are given for GCTTTCCGAAAGGACAGC (((.(((....))).)))?
A: folding enthalpy [1]: -35.7 kcal/mol; Tm [2]: 49.9 °C

Q: Which results are given for GAGTCACGAAAGTGTCTC (((.(((....))).)))?
A: folding enthalpy [1]: -30 kcal/mol; Tm [2]: 49.8 °C

Q: Which folding enthalpy [1] does the source give for GATCCTTGCTAGGATC ((((((....)))))) here?
A: The folding enthalpy was -35.7 kcal/mol.

Q: And the Tm [2]?
A: Its Tm is 53.7 °C.

Q: Which folding enthalpy [1] does the source give for GATCAATTATTTGATC ((((((....)))))) here?
A: Its folding enthalpy is -38.9 kcal/mol.

Q: What about the Tm [2] of the same sequence?
A: Its Tm is 45.8 °C.

Q: For GGCTGCGGAAACGTGGCC (((..((....))..))), which folding enthalpy [1] is on record?
A: The folding enthalpy was -45.6 kcal/mol.

Q: And the Tm [2]?
A: Its Tm is 56.5 °C.

Q: With GAAGCCGCGAAAGCGTTC (((..(((....)))))) as the sequence, how does the folding enthalpy [1] read?
A: The folding enthalpy was -11 kcal/mol.

Q: What about the Tm [2] of the same sequence?
A: Its Tm is 26.3 °C.

Q: Which folding enthalpy [1] does the source give for GGCGGTGGAAACGTCGCC ((((..(....)..)))) here?
A: The folding enthalpy was -33.8 kcal/mol.

Q: What about the Tm [2] of the same sequence?
A: The Tm was 53.9 °C.

Q: With GATTGAGAAATCAATC ((((((....)))))) as the sequence, how does the folding enthalpy [1] read?
A: Its folding enthalpy is -25.9 kcal/mol.

Q: What about the Tm [2] of the same sequence?
A: The Tm was 45.5 °C.

Q: For GCCAACGAAAGTTAGGC ((((((....))).))), which folding enthalpy [1] is on record?
A: The folding enthalpy was -28.9 kcal/mol.

Q: What about the Tm [2] of the same sequence?
A: The Tm was 52.8 °C.

Q: For GCGCTGGGAAACTGGCGC ((((..(....)..)))), which folding enthalpy [1] is on record?
A: Its folding enthalpy is -49.8 kcal/mol.

Q: What about the Tm [2] of the same sequence?
A: Its Tm is 57.3 °C.

Q: For GTACACGAAAGTGGGTAC ((((((....)))..))), which folding enthalpy [1] is on record?
A: Its folding enthalpy is -14.9 kcal/mol.

Q: And the Tm [2]?
A: Its Tm is 37.4 °C.

Q: With GACTGCGAAAGCAGTGTC ((((((....)))..))) as the sequence, how does the folding enthalpy [1] read?
A: The folding enthalpy was -10.2 kcal/mol.

Q: And the Tm [2]?
A: Its Tm is 58.6 °C.

Q: What does the source list for GAGAGCGAAAGCTCCCTC ((((((....)))..)))?
A: folding enthalpy [1]: -10.3 kcal/mol; Tm [2]: 44 °C

Q: Which folding enthalpy [1] does the source give for GTACTCGAAAGAGCATAC ((((((....)))..))) here?
A: The folding enthalpy was -10.9 kcal/mol.

Q: What about the Tm [2] of the same sequence?
A: The Tm was 23.5 °C.

Q: For GTCACTGGAAACAGTGAC (((((((....))))))), which folding enthalpy [1] is on record?
A: The folding enthalpy was -46.7 kcal/mol.

Q: And the Tm [2]?
A: The Tm was 63 °C.

Q: Which folding enthalpy [1] does the source give for GATCAGGGTCTGATC ((((((...)))))) here?
A: Its folding enthalpy is -24.1 kcal/mol.

Q: And the Tm [2]?
A: The Tm was 49.7 °C.

Q: Which folding enthalpy [1] does the source give for GCGGAAGCGAAAGCTCGC (((..(((....)))))) here?
A: Its folding enthalpy is -31.5 kcal/mol.

Q: What about the Tm [2] of the same sequence?
A: Its Tm is 52.1 °C.

Q: Which folding enthalpy [1] does the source give for GATCTTCAAAAAGATC ((((((....)))))) here?
A: The folding enthalpy was -27.3 kcal/mol.

Q: What about the Tm [2] of the same sequence?
A: The Tm was 40.4 °C.

Q: Which results are given for GATCTGACGCAGATC ((((((...))))))?
A: folding enthalpy [1]: -29.5 kcal/mol; Tm [2]: 47.3 °C

Q: Which folding enthalpy [1] does the source give for GCCTGGCGAAAGCAATGC ((.(.((....)).).)) here?
A: Its folding enthalpy is -7.84 kcal/mol.

Q: And the Tm [2]?
A: Its Tm is 26.9 °C.

Q: What does the source list for GCGGAGGGAAACTTCCGC (((((.(....).)))))?
A: folding enthalpy [1]: -35.4 kcal/mol; Tm [2]: 57.9 °C
